{
  "source": "ChEMBL document CHEMBL1138795",
  "about": "“Inhibition of nucleoside transport by new analogues of 4-nitrobenzylthioinosine: replacement of the ribose moiety by substituted benzyl groups” (J Med Chem, 2004)",
  "data": [
    {"molecular_target": "T1, Equilibrative nucleoside transporter 1 (Homo sapiens) (UniProt Q99808)", "T1 sequence (whole entry)": "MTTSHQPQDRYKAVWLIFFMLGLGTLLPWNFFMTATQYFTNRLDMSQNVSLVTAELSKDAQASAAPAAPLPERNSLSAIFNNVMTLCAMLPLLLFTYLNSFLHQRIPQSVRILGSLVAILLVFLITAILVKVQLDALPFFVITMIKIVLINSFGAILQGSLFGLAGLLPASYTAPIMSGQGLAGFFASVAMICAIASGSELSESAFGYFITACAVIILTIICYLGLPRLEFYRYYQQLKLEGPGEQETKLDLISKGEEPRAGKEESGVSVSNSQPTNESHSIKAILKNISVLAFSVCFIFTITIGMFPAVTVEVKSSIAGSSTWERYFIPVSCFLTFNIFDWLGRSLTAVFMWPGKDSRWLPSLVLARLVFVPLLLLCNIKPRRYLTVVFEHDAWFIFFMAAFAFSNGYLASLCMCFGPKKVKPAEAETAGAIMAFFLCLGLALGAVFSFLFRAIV", "assay": "Displacement of [3H]NBTI from human erythrocyte membrane at 10 uM", "method_in_brief": "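Human erythrocyte ghost membranes (whole blood lysed in 10 mM MgCl2/10 mM Tris-HCl pH 8.0, repeated water washes, resuspended in 50 mM Tris-HCl pH 7.4, stored −80 °C) incubated to equilibrium at 25 °C with [3H]NBTI (KD 0.59 nM). Test compound at a single 10 μM concentration. Result expressed as percent displacement of specific radioligand binding.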", "units": {"Binding activity": "%"}, "values": [
      {"compound": "O=[N+]([O-])c1ccc(CSc2ncnc3c2ncn3Cc2ccc(Cl)c(Cl)c2)cc1", "Binding activity": 34},
      {"compound": "O=[N+]([O-])c1ccc(CSc2ncnc3c2ncn3Cc2ccccc2F)cc1", "Binding activity": 38},
      {"compound": "O=[N+]([O-])c1ccc(CSc2ncnc3c2ncn3Cc2c(F)cccc2F)cc1", "Binding activity": 32},
      {"compound": "O=[N+]([O-])c1ccc(CSc2ncnc3c2ncn3Cc2ccc(OC(F)(F)F)cc2)cc1", "Binding activity": 24},
      {"compound": "O=[N+]([O-])c1ccc(CSc2ncnc3c2ncn3Cc2c(Cl)cccc2Cl)cc1", "Binding activity": 6},
      {"compound": "COc1cc(Cn2cnc3c(SCc4ccc([N+](=O)[O-])cc4)ncnc32)cc(OC)c1", "Binding activity": 47},
      {"compound": "O=[N+]([O-])c1ccc(CSc2ncnc3c2ncn3Cc2cccc(F)c2F)cc1", "Binding activity": 32},
      {"compound": "O=[N+]([O-])c1ccc(CSc2ncnc3c2ncn3Cc2ccccn2)cc1", "Binding activity": 42},
      {"compound": "O=[N+]([O-])c1ccc(CSc2ncnc3c2ncn3Cc2ccccc2Cl)cc1", "Binding activity": 44}
    ]},
    {"molecular_target": "T2, Equilibrative nucleoside transporter 1 (Homo sapiens, UniProt Q99808)", "T2 sequence (Q99808 whole entry)": "T1 sequence (whole entry)", "assay": "Inhibition of [3H]NBTI binding to nucleoside transport protein of human erythrocyte membrane", "method_in_brief": "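Equilibrium displacement of [3H]NBTI (KD 0.59 nM) from human erythrocyte ghost membranes at 25 °C. Membranes prepared by hypotonic lysis in Tris-HCl/MgCl2 pH 8.0 and resuspended in 50 mM Tris-HCl pH 7.4. Compounds giving ≥50% inhibition at 10 μM were run over a concentration range. IC50 values were converted to Ki, n = 3, reported with SEM.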", "units": {"Ki": "nM"}, "values": [
      {"compound": "O=[N+]([O-])c1ccc(CSc2ncnc3c2ncn3Cc2ccccc2-c2ccccc2F)cc1", "Ki": 111},
      {"compound": "O=[N+]([O-])c1ccc(CSc2ncnc3c2ncn3Cc2ccccc2-c2ccccc2)cc1", "Ki": 281},
      {"compound": "O=[N+]([O-])c1ccc(CSc2ncnc3c2ncn3Cc2ccncc2)cc1", "Ki": 2170},
      {"compound": "COc1ccc(Cn2cnc3c(SCc4ccc([N+](=O)[O-])cc4)ncnc32)cc1", "Ki": 563},
      {"compound": "CC(C)(C)OC(=O)Nc1ccccc1Cn1cnc2c(SCc3ccc([N+](=O)[O-])cc3)ncnc21", "Ki": 422},
      {"compound": "O=[N+]([O-])c1ccc(CSc2ncnc3c2ncn3CCCc2ccccc2)cc1", "Ki": 488},
      {"compound": "Cc1ccc(Cn2cnc3c(SCc4ccc([N+](=O)[O-])cc4)ncnc32)cc1", "Ki": 711},
      {"compound": "O=[N+]([O-])c1ccc(CSc2ncnc3c2ncn3Cc2ccccc2-c2cccs2)cc1", "Ki": 129},
      {"compound": "O=[N+]([O-])c1ccc(CSc2ncnc3c2ncn3Cc2ccccc2-c2ccc(O)cc2)cc1", "Ki": 154},
      {"compound": "O=[N+]([O-])c1ccc(CSc2ncnc3c2ncn3Cc2cccc(F)c2)cc1", "Ki": 361},
      {"compound": "COc1ccccc1-c1ccccc1Cn1cnc2c(SCc3ccc([N+](=O)[O-])cc3)ncnc21", "Ki": 225},
      {"compound": "COc1cccc(Cn2cnc3c(SCc4ccc([N+](=O)[O-])cc4)ncnc32)c1", "Ki": 264},
      {"compound": "O=[N+]([O-])c1ccc(CSc2ncnc3c2ncn3Cc2ccccc2-c2cccc(C(F)(F)F)c2)cc1", "Ki": 86},
      {"compound": "O=[N+]([O-])c1ccc(CSc2ncnc3c2ncn3Cc2ccc(Cl)cc2)cc1", "Ki": 236},
      {"compound": "O=[N+]([O-])c1ccc(CSc2ncnc3c2ncn3Cc2cc(F)cc(F)c2)cc1", "Ki": 1540},
      {"compound": "O=[N+]([O-])c1ccc(CSc2ncnc3c2ncn3Cc2ccccc2O)cc1", "Ki": 39},
      {"compound": "Nc1ccccc1Cn1cnc2c(SCc3ccc([N+](=O)[O-])cc3)ncnc21", "Ki": 124},
      {"compound": "O=[N+]([O-])c1ccc(CSc2ncnc3c2ncn3Cc2cccnc2)cc1", "Ki": 2710},
      {"compound": "O=[N+]([O-])c1ccc(CSc2ncnc3c2ncn3Cc2ccccc2-c2ccc(F)cc2)cc1", "Ki": 93},
      {"compound": "O=[N+]([O-])c1ccc(CSc2ncnc3c2ncn3Cc2ccccc2-c2ccc(C(F)(F)F)cc2)cc1", "Ki": 39},
      {"compound": "O=[N+]([O-])c1ccc(CSc2ncnc3c2ncn3Cc2ccc(F)cc2)cc1", "Ki": 3340},
      {"compound": "COc1cccc(-c2ccccc2Cn2cnc3c(SCc4ccc([N+](=O)[O-])cc4)ncnc32)c1", "Ki": 221},
      {"compound": "O=[N+]([O-])c1ccc(CSc2ncnc3c2ncn3Cc2ccccc2-c2ccccc2O)cc1", "Ki": 196},
      {"compound": "O=[N+]([O-])c1ccc(CSc2ncnc3c2ncn3Cc2cccc(C(F)(F)F)c2)cc1", "Ki": 2170},
      {"compound": "O=[N+]([O-])c1ccc(CSc2ncnc3c2ncn3Cc2ccc([N+](=O)[O-])cc2)cc1", "Ki": 200},
      {"compound": "Cc1ccccc1-c1ccccc1Cn1cnc2c(SCc3ccc([N+](=O)[O-])cc3)ncnc21", "Ki": 126},
      {"compound": "O=[N+]([O-])c1ccc(CSc2ncnc3c2ncn3Cc2ccc(F)c(F)c2)cc1", "Ki": 653},
      {"compound": "O=[N+]([O-])c1ccc(CSc2ncnc3c2ncn3CCc2ccccc2)cc1", "Ki": 2200},
      {"compound": "O=[N+]([O-])c1ccc(CSc2ncnc3c2ncn3Cc2ccccc2-c2ccsc2)cc1", "Ki": 89},
      {"compound": "O=[N+]([O-])c1ccc(CSc2ncnc3c2ncn3Cc2cc(F)ccc2F)cc1", "Ki": 1640},
      {"compound": "O=[N+]([O-])c1ccc(CSc2ncnc3c2ncn3Cc2cccc(Cl)c2)cc1", "Ki": 212},
      {"compound": "O=[N+]([O-])c1ccc(CSc2ncnc3c2ncn3Cc2cccc(O)c2)cc1", "Ki": 153},
      {"compound": "O=[N+]([O-])c1ccc(CSc2ncnc3c2ncn3Cc2ccccc2-c2cccc(O)c2)cc1", "Ki": 196},
      {"compound": "COc1ccccc1Cn1cnc2c(SCc3ccc([N+](=O)[O-])cc3)ncnc21", "Ki": 110},
      {"compound": "O=[N+]([O-])c1ccc(CSc2ncnc3c2ncn3Cc2ccc(I)cc2)cc1", "Ki": 130},
      {"compound": "COc1ccc(-c2ccccc2Cn2cnc3c(SCc4ccc([N+](=O)[O-])cc4)ncnc32)cc1", "Ki": 104},
      {"compound": "O=[N+]([O-])c1ccc(CSc2ncnc3c2ncn3Cc2ccc(F)cc2F)cc1", "Ki": 4880}
    ]}
  ]
}
